Data set [1] is described as follows: Drug level in liver of C57BL/6 mouse at 10 mg/kg, po after 3 hrs. It is filed as ADME, organism-based. The note with it: read-out: Drug uptake. Details: dose 10 mg/kg, route oral. The method in brief:
(§1)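 Tissue distribution in C57BL/6 mice. A single oral dose of 10 mg/kg was given as a solution in EtOH/PEG400/water (10:50:40). Parent and its cis isomer were both measured, in μM, in plasma, liver, small intestine, adipose fat and skin at 3 h and 24 h.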

A short description of data set [2]: AUC in Sprague-Dawley rat at 2 mg/kg, po. It is filed as ADME, organism-based. Details: dose 2 mg/kg, route oral. The note with it: plasma.
The nature of data set [3]: Drug level in adipose fat of C57BL/6 mouse at 10 mg/kg, po after 3 hrs. The note with it: read-out: Drug uptake. It is filed as ADME, organism-based, Adipose tissue. Details: dose 10 mg/kg, route oral. The method in brief:
as §1

Data set [4] in a line: Solubility in PBS buffer at pH 2. The format is physicochemical. Put shortly: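 High-throughput solubility test in PBS buffer at pH 2 and at pH 7. Free form and salt forms (TFA, formate, ammonium) were tested separately.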
A further data set concerns Salmonella typhimurium. Kind of data set: Induction of mutagenicity in Salmonella typhimurium TA100 assessed as increase in number of revertants in presence of metabolic activation. The settings on record: salmonella enterica subsp. enterica serovar typhimurium. The format is toxicity, organism-based. The method in brief:
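Microbial reverse-mutation (Ames) test in strains TA1535, TA98 and TA100, with and without metabolic activation. The concentration range was 30 to 5000 μg/plate. A positive call required a 2-fold or greater increase in revertants relative to the solvent control.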

The nature of data set [5]: Half life in Sprague-Dawley rat at 1 mg/kg, iv or 2 mg/kg, po. It is filed as ADME, organism-based. The note with it: in vivo.
The subject of the next data set is Plasma. Kind of data set: Drug level in plasma of C57BL/6 mouse assessed as cis-4-((1-(5-(5-(trifluoromethyl)-1H-benzo[d]imidazol-2-yl)pyridin-2-yl)piperidin-4-yl)oxy)cyclohexanecarboxylic acid level at 10 mg/kg, po after 24 hrs. The format is ADME, organism-based. Details: dose 10 mg/kg, route oral. The settings on record: in vivo. The method in brief:
as §1

Structures are written as SMILES. ≈ marks a conversion by molar mass, not a printed value.

Take `O=C(O)[C@H]1CC[C@H](OC2CCN(c3ccc(-c4nc5cc(C(F)(F)F)ccc5[nH]4)cn3)CC2)CC1`: the concentration at 3 h in data set [1] stood at 21600 nM; in data set [3] it was 237 nM. In addition, the AUC in data set [2] was 1 µM·h. This compound also yielded a solubility in data set [4] of 167 µM (≈ 81.6 µg/mL). In addition, the Activity entry in the data set with Salmonella typhimurium was “Non-toxic”. In addition, in data set [5], the half-life was 54.6 min. In addition, the concentration in the data set with Plasma was below 10 nM.

The values are drawn from ChEMBL document CHEMBL3351398, “Discovery of a Potent and Selective DGAT1 Inhibitor with a Piperidinyl-oxy-cyclohexanecarboxylic Acid Moiety” (ACS Med Chem Lett, 2014).
